Assay results gathered from unrelated publications.
Cell line: MCF7
Effect on: cell growth or viability

COc1ccc(C(=O)/C=C/c2cccc(Cl)c2)cc1S(N)(=O)=O
GI50 (SRB; 48 h): 2000 nM

COc1cc(-c2ccc(-c3ccc(C(=N)N)nc3)s2)cc(OC)c1OC
GI50 (SRB): 1300 nM

COc1cc2c(OC)nc3c4cc5c(cc4cc(OCCCN4CCC(N6CCCCC6)CC4)c3c2cc1OC)OCO5
GI50 (MTT; 72 h): 1500 nM

CN1CCN(c2ccc(Nc3ncc4cc(C#N)c(=O)n(C5CCCC5)c4n3)cc2)CC1
GI50 (resazurin; 96 h): 150 nM

COc1ccc(C(=O)/C=C/c2ccc(Cl)c(Cl)c2)cc1S(N)(=O)=O
GI50 (SRB; 48 h): 1100 nM

COc1cc2c(OC)nc3c4cc5c(cc4cc(OCCN4CCCC4)c3c2cc1OC)OCO5
GI50 (MTT; 72 h): ≥ 100000 nM

COc1cc(C(CC(C)=O)NCCc2ccc(O)c(O)c2)ccc1O (centres unmarked)
GI50 (MTT): 22400 nM

COc1ccc(C(=O)/C=C/c2cc3c(cc2Br)OCO3)cc1S(N)(=O)=O
GI50 (SRB; 48 h): 3800 nM

COc1cccc2c1C(=O)c1c(O)c3c(c(O)c1C2=O)C[C@@](O)(C(=O)CO)C[C@@H]3O[C@H]1C[C@H](N)[C@H](O)[C@H](C)O1
GI50 (MTT): 20 nM

CCN(CC)CCOc1cc2cc3c(cc2c2nc(OC)c4cc(OC)c(OC)cc4c12)OCO3
GI50 (MTT; 72 h): ≥ 100000 nM

COc1ccc(C(=O)/C=C/c2ccccc2Br)cc1S(N)(=O)=O
GI50 (SRB; 48 h): 2900 nM

COc1cc(C(CC(=O)c2ccc([N+](=O)[O-])cc2)NCCc2ccc(O)c(O)c2)ccc1O (centres unmarked)
GI50 (MTT): 160 nM

COc1cccc(Oc2ccccc2NC(=O)CNC(=O)c2cccc3ccccc23)c1
GI50 (SRB; 48 h): 100 nM

COc1cc(C(CC(=O)c2ccc(C(C)(C)C)cc2)NCCc2ccc(O)c(O)c2)ccc1O (centres unmarked)
GI50 (MTT): 2600 nM

CC(=O)c1c(C)c2cnc(Nc3ccc(N4CCNCC4)cn3)nc2n(C2CCCC2)c1=O
GI50 (resazurin): 150 nM

COc1cc2c(OC)nc3c4cc5c(cc4cc(OCCCN4CCCC4)c3c2cc1OC)OCO5
GI50 (MTT; 72 h): 8600 nM

COc1ccc(C(=O)/C=C/c2cccnc2)cc1S(N)(=O)=O
GI50 (SRB; 48 h): 4900 nM
